Results published in PubChem BioAssay.
Calls of active or inactive are those of the source.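 The calls were made as follows, unless noted: active = viability at or under a set limit in both replicates, limit being median viability minus 3 SD (cut at about 48% in these data, passing the limit was not always enough); inconclusive = at or under the limit in just one replicate; inactive = at or above the limit in both replicates.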

Legend:
[1] = reducers of endogenous Her2 protein level, primary screen, SKBR3 breast tumor cells, AlphaScreen, ATP viability (AID 461;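 active = Her2 level under about 52% in both replicate screens, with viability over 70% of control, limit read from the data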;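 as to Her2 level: lower value means less Her2 protein in the cells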;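 as to viability: percent of carrier control wells set as 100% viability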); conditions: 18-24 h, measured here: SKBR3 viability, ATP luminescence, at 10 µM
[2] = molecular target: Receptor tyrosine-protein kinase erbB-2 (Homo sapiens) (UniProt P04626); test: as above; conditions: 18-24 h, at 10 µM, stronger effect = lower value
[3] = SK-BR-3 cell growth inhibitors, pilot screen, 24 h, human (AID 572;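 active = viability at or below 10% of carrier control in both of two separate runs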;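 also: compound exposure lasted between 18 and 24 h rather than exactly 24 h; 100% = carrier-treated control wells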); conditions: SK-BR-3 viability, CellTiter-Glo luminescence, at 10 µM, stronger effect = lower value
[4] = HUVEC growth inhibition – cell-based, human, primary screen (AID 575;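 active = viability at or below 30% in both replicate assays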;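 also: 100% = median of untreated cell wells with 0.1% DMSO on each plate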); conditions: HUVEC proliferation, CellTiter-Glo luminescence, 72 h; at 10 µM; stronger effect = lower value
Method in brief: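 Test system: primary human umbilical vein endothelial cells; medium: endothelial basal medium with 2% FBS plus growth supplements; dosing: 10 µM compound only; times: 72 h treatment at 37 °C; signal: CTG luminescence; read-out: % viability relative to median vehicle-well signal on each plate; control set: vehicle and MePR control wells; plate: 384-well, collagen-coated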

[5] = growth inhibitors of H69AR lung tumor, primary screen, human, duplicate replicates (AID 580); conditions: H69AR lung tumor cells viability, ATP luminescence, 72 h; at 10 µM; stronger effect = lower value;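 also: 100% = mean luminescence of untreated wells and 0% = no signal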
[6] = reversal of MRP1-mediated doxorubicin resistance, pilot screen, H69AR cells, doxorubicin co-treatment (AID 601;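 active = viability loss from added drug above about 55%, and viability with drug at most 40%, in both replicates, limit read from the data, passing the limit was not always enough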); conditions: CellTiter-Glo, 72 h, at 10 µM; for differential viability (reversal): stronger effect = higher value
[7] = 384-well plate pilot, post-Golgi transport modulator project, inhibition of yeast transport mutant growth (AID 636; in the data active = inhibition above about 31%); conditions: absorbance 615 nm, about 18 h, stronger effect = higher value
[8] = growth suppression of yeast trafficking mutant, preliminary HTS, modulators of trafficking downstream of Golgi apparatus project, 1536-format plate, OD 615 nm (AID 637; in the data active = inhibition above about 30%); conditions: yeast transport mutant growth, absorbance 615 nm, 18 h; stronger effect = higher value
[9] = H69AR cells + 2 uM doxorubicin, measured here: viability with 2 uM doxorubicin, stronger effect = lower value
[10] = H69AR cells, compound alone cytotoxicity

Sequence of Receptor tyrosine-protein kinase erbB-2 (Homo sapiens) (P04626 whole entry, looked up): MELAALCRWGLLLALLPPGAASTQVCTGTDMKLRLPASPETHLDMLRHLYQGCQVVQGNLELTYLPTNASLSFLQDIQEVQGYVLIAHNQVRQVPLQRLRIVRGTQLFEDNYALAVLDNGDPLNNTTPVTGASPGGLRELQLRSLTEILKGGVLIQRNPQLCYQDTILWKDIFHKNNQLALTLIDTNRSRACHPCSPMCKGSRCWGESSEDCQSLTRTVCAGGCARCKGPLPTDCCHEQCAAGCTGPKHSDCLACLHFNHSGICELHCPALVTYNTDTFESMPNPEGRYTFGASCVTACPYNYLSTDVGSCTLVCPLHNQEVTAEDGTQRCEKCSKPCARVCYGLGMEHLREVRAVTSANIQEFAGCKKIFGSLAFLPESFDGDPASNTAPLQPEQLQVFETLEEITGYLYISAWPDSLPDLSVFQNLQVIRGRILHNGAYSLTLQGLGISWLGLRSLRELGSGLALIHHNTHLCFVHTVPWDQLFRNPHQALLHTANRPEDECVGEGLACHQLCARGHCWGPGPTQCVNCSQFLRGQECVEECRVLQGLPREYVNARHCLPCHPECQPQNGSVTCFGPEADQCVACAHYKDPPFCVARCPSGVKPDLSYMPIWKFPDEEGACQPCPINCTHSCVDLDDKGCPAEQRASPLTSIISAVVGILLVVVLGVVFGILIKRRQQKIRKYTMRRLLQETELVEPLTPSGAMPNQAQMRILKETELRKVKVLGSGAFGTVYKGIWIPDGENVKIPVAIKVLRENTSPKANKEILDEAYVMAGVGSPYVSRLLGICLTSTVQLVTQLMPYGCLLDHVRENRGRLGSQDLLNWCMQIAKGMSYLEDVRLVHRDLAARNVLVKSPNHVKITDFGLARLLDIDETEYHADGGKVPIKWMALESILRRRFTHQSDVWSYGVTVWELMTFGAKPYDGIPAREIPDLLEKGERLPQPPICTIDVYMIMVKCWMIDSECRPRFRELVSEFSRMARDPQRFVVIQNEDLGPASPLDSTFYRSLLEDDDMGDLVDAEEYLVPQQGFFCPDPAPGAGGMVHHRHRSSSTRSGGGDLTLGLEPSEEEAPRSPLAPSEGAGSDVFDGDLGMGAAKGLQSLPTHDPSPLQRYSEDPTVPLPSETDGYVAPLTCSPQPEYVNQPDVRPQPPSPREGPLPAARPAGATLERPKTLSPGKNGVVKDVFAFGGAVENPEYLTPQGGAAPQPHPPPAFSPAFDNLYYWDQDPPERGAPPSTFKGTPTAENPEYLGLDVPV

Row | SMILES | viability [1] | Her2 level [2] | viability [3] | viability [4] | viability [5] | differential viability (reversal) ([6]; H69AR cells + 2 uM doxorubicin) | viability [6, 9] | viability [6, 10] | inhibition [7] | inhibition [8]
1 | CCOC(=O)Cc1csc(NC(=O)CN(C)S(=O)(=O)c2ccc3c(c2)CCC(=O)N3)n1 | 108% | 109% (inactive) | 108% (inactive) | 97.5% (inactive) | 100% (inactive) | 6.38% (inactive) | 93.7% | 100% | -4% (inactive) | 0.82% (inactive)
2 | O=C(OCC#CCSc1nc2ccccc2o1)c1ccco1 | 112% | 84% (inactive) | 112% (inactive) | 80.4% (inactive) | 80.4% (inactive) | -1.78% (inactive) | 82.2% | 80.4% | -6.67% (inactive) | -7.7% (inactive)
3 | Cc1ccccc1N1C(N)=NC(N)=NC1(C)C | 107% | 84% (inactive) | 107% (inactive) | 98.3% (inactive) | 90.6% (inactive) | -0.97% (inactive) | 91.5% | 90.6% | -3.9% (inactive) | -3.17% (inactive)
4 | COc1ccc(C(=O)NCCn2ccc3ccccc32)c(OC)c1 | 95% | 81% (inactive) | 95% (inactive) | 88.7% (inactive) | 87.7% (inactive) | -0.23% (inactive) | 87.9% | 87.7% | -6.49% (inactive) | 1.11% (inactive)
5 | COC(=O)CCn1nnc(-c2cccs2)n1 | 99.5% | 126% (inactive) | 99.5% (inactive) | 101% (inactive) | 103% (inactive) | 5.5% (inactive) | 97.4% | 103% | 3.73% (inactive) | 4.1% (inactive)
6 | CC(=O)N1CCN(c2ccc(N=Cc3c(O)n(Cc4ccccc4)c(=O)[nH]c3=O)cc2)CC1 | 89% | 87.5% (inactive) | 89% (inactive) | 83.5% (inactive) | 94.6% (inactive) | -3.64% (inactive) | 98.2% | 94.6% | -0.91% (inactive) | 0.95% (inactive)
7 | CCC(Oc1ccc2ccccc2c1)C(=O)O (stereo not given) | 89.5% | 98.5% (inactive) | 89.5% (inactive) | 85.6% (inactive) | 80.1% (inactive) | -1.54% (inactive) | 81.6% | 80.1% | -3.33% (inactive) | 1.15% (inactive)
8 | O=c1c2c3nc4ccccc4nc3n(CC3CCCO3)c2ncn1CCc1ccccc1 (stereo not given) | 97% | 83.5% (inactive) | 97% (inactive) | 76.2% (inactive) | 70.4% (inactive) | 38.6% (inactive) | 31.8% | 70.4% | -6.93% (inactive) | -2.62% (inactive)
9 | COc1ccc(CN(CC(=O)NCC2CCCO2)C(=O)CNS(=O)(=O)c2ccc(C)cc2)cc1 (stereo not given) | 107% | 102% (inactive) | 107% (inactive) | 96.3% (inactive) | 97.2% (inactive) | 2.2% (inactive) | 95% | 97.2% | -0.53% (inactive) | -6.23% (inactive)
10 | Cc1nnc(SCC(=O)N2CCC(C(=O)Nc3nccs3)CC2)n1Cc1ccccc1 | 91.5% | 80% (inactive) | 91.5% (inactive) | 96.2% (inactive) | 91.5% (inactive) | 5.37% (inactive) | 86.1% | 91.5% | -3.87% (inactive) | 0.33% (inactive)
11 | O=C(CN1CCCN(S(=O)(=O)c2ccc(Br)cc2)CC1)Nc1ccc2cn[nH]c2c1 | 106% | 109% (inactive) | 106% (inactive) | 73.1% (inactive) | 7.15% (active) | -13.3% (inactive) | 20.5% | 7.15% | -2.37% (inactive) | 2.79% (inactive)
12 | CC(C)(C)C(=O)N=C1SC2CS(=O)(=O)CC2N1c1ccc2c(c1)OCO2 (stereo not given) | 88% | 110% (inactive) | 88% (inactive) | 104% (inactive) | 106% (inactive) | 10.5% (inactive) | 95.7% | 106% | 0.79% (inactive) | -7.82% (inactive)
13 | O=S(=O)(NCC1CCCO1)c1cccc(C(F)(F)F)c1 (stereo not given) | 97% | 93.5% (inactive) | 97% (inactive) | 95.1% (inactive) | 95.1% (inactive) | 6.7% (inactive) | 88.4% | 95.1% | -0.66% (inactive) | -5.64% (inactive)
14 | Cc1ccc(CNC(=O)COC(=O)c2c(C)noc2C)cc1 | 99% | 121% (inactive) | 99% (inactive) | 97.4% (inactive) | 92.8% (inactive) | 7.25% (inactive) | 85.6% | 92.8% | -4.03% (inactive) | -14.2% (inactive)
15 | COc1ccccc1OCCOc1ccccc1/C=N/n1cnnc1 | 81.5% | 104% (inactive) | 81.5% (inactive) | 96.4% (inactive) | 70.9% (inactive) | -22.5% (inactive) | 93.5% | 70.9% | 1.28% (inactive) | -5% (inactive)
16 | O=C(CCSc1nccn1Cc1ccccc1)N1CCOCC1 | 107% | 111% (inactive) | 107% (inactive) | 103% (inactive) | 97% (inactive) | 11.1% (inactive) | 86% | 97% | -6.13% (inactive) | -0.65% (inactive)
17 | Cc1ccccc1NC(=O)c1c(F)c(F)c(F)c(F)c1F | 90.5% | 98% (inactive) | 90.5% (inactive) | 103% (inactive) | 88.9% (inactive) | 2.94% (inactive) | 86% | 88.9% | -5.13% (inactive) | 4.1% (inactive)
18 | Fc1ccccc1C(c1nnnn1Cc1ccc2c(c1)OCO2)N1CCN(Cc2ccccc2)CC1 (stereo not given) | 121% | 88% (inactive) | 121% (inactive) | 69.6% (inactive) | 89.3% (inactive) | -7.54% (inactive) | 96.9% | 89.3% | 2.16% (inactive) | -4.13% (inactive)
19 | COc1ccc(OCC(=O)N2CCN(C(=O)c3cccs3)CC2)cc1 | 117% | 82.5% (inactive) | 117% (inactive) | 83.5% (inactive) | 87.4% (inactive) | 1.78% (inactive) | 85.6% | 87.4% | -3.29% (inactive) | -2.9% (inactive)
20 | Cc1cccc(NC(=O)CC(C)(C)C)c1 | 110% | 90.5% (inactive) | 110% (inactive) | 92.4% (inactive) | 97.9% (inactive) | 2.31% (inactive) | 95.6% | 97.9% | -6.53% (inactive) | -5.08% (inactive)
21 | COc1ccc(NC(=O)Nc2cc(C)ccc2OC)cc1 | 101% | 109% (inactive) | 101% (inactive) | 96.1% (inactive) | 93.6% (inactive) | -4.12% (inactive) | 97.7% | 93.6% | 1.18% (inactive) | -3.11% (inactive)
22 | Cc1ccc2c(CNCc3ccco3)cc(=O)oc2c1 | 117% | 94.5% (inactive) | 117% (inactive) | 84.1% (inactive) | 93.5% (inactive) | 11.5% (inactive) | 81.9% | 93.5% | -1.07% (inactive) | -4.03% (inactive)
23 | CCOc1cccc(C(=O)Nc2cccc(-c3nc4ncccc4o3)c2C)c1 | 99% | 75.5% (inactive) | 99% (inactive) | 81.5% (inactive) | 75.6% (inactive) | -12.9% (inactive) | 88.5% | 75.6% | -0.39% (inactive) | -0.97% (inactive)
24 | Cc1[nH]c(=O)[nH]c(=O)c1S(=O)(=O)N1CCCC(C(=O)NCc2ccco2)C1 (stereo not given) | 102% | 80% (inactive) | 102% (inactive) | 96.3% (inactive) | 86.4% (inactive) | -1.73% (inactive) | 88.1% | 86.4% | -3.82% (inactive) | 0.67% (inactive)
25 | COCn1c(COc2ccccc2)nc2ccccc21 | 86.5% | 94% (inactive) | 86.5% (inactive) | 107% (inactive) | 82.6% (inactive) | -2.19% (inactive) | 84.8% | 82.6% | -9.32% (inactive) | -2.67% (inactive)
26 | Cc1cc(C2C(C#N)=C(N)SC(N)=C2C#N)c(C)s1 | 107% | 100% (inactive) | 107% (inactive) | 82.4% (inactive) | 94.7% (inactive) | 7.28% (inactive) | 87.5% | 94.7% | -2.89% (inactive) | 7.21% (inactive)
27 | COc1cc(NC(=O)C(C)Oc2ccccc2)c(C(=O)O)cc1OC (stereo not given) | 116% | 90% (inactive) | 116% (inactive) | 96.4% (inactive) | 92.8% (inactive) | 11.7% (inactive) | 81.1% | 92.8% | -7.07% (inactive) | 2.13% (inactive)
28 | [O-][n+]1c2c(nn1-c1ccccc1Cl)-c1nonc1CC2 | 102% | 85% (inactive) | 102% (inactive) | 115% (inactive) | 105% (inactive) | 20% (inactive) | 85.5% | 105% | -5.54% (inactive) | -0.67% (inactive)
29 | COc1ccc(NC(=O)C(C)Oc2ccc(/C(C)=N\O)cc2)cc1 (stereo not given) | 122% | 92% (inactive) | 122% (inactive) | 91.9% (inactive) | 90.4% (inactive) | 7.12% (inactive) | 83.3% | 90.4% | -7.33% (inactive) | -0.32% (inactive)
